Results on six compounds are retold here after ChEMBL document CHEMBL2331445, “Chemical, biochemical and microbiological properties of a brominated nitrovinylfuran with broad-spectrum antibacterial activity” (Bioorg Med Chem, 2013).

≈ marks a conversion by molar mass, not a printed value. Calls of active or inactive are those of the source. The rule behind the calls is not given here.

The subject of data set [1] is Escherichia coli. As to the kind of experiment: microbe, parasite or virus in culture. In kind it is functional. Conditions: ATCC 25922.
Another data set concerns Dengue virus. As to conditions: at 50 µM.
Data set [2] relates to Staphylococcus aureus. In words: microbe, parasite or virus in culture. It counts as functional. As to conditions: NCTC 10442.
Data set [3] relates to Escherichia coli. As to conditions: at 10 µM.
Data set [4] deals with UDP-N-acetylglucosamine 1-carboxyvinyltransferase (Escherichia coli K-12) (UniProt P0A749). Conditions: 200 nM.
The nature of data set [5]: Inhibition of Pseudomonas aeruginosa MurA expressed in Escherichia coli BL21(lambdaDE3) using UNAG and PEP as substrate incubated for 10 mins prior to PEP addition measured after 60 mins by spectrophotometric analysis.
Data set [6] deals with UDP-N-acetylglucosamine 1-carboxyvinyltransferase (Escherichia coli K-12) (UniProt P0A749). As to conditions: 100 nM.
The target in data set [7] is UDP-N-acetylglucosamine 1-carboxyvinyltransferase (Escherichia coli K-12, UniProt P0A749, C115D). In words: Inhibition of Escherichia coli MurA C115D mutant expressed in Escherichia coli BL21(lambdaDE3) using UNAG and PEP as substrate incubated for 10 mins prior to PEP addition measured after 60 mins by spectrophotometric analysis.
The subject of a further data set is HaCaT. As to the kind of experiment: Cytotoxicity against human HaCaT cells after 72 hrs by crystal violet staining method. In kind it is ADME, cell-based.
The next data set relates to Pseudomonas aeruginosa. As to the kind of experiment: microbe, parasite or virus in culture. It counts as functional. Conditions: ATCC 27853.
The subject of another data set is Calu-6. As to the kind of experiment: Cytotoxicity against human Calu6 cells after 72 hrs by crystal violet staining method. It counts as ADME, cell-based. Conditions: Calu-6, 72 h.
The test system of another data set is CAPAN-1. As to the kind of experiment: Cytotoxicity against human Capan1 cells after 72 hrs by crystal violet staining method. In kind it is ADME, cell-based. As to conditions: CAPAN-1, 72 h.
The test system of data set [8] is UDP-N-acetylglucosamine 1-carboxyvinyltransferase (Escherichia coli K-12), P0A749 [C115D]. In words: Inhibition of Escherichia coli MurA C115D mutant expressed in Escherichia coli BL21(lambdaDE3) using UNAG and PEP as substrate at 50 to 500 uM incubated for 30 mins by 2,2'-dithiopyridine based spectrophotometric analysis. The procedure, abridged: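 MurA (wild-type or C115D) was incubated with test compound at an equimolar ratio or 10-fold excess in 50 mM Tris pH 7.8 at room temperature for 30 min. 2,2'-Dithiodipyridine was then added in 0.5 M citrate pH 4 with 6 M urea for 30 min and quenched with 4% TFA. 2-Thiopyridone was measured by HPLC at 342 nm against a compound-free control.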

Data set [9] deals with Methionine aminopeptidase 2 (Homo sapiens) (UniProt P50579). Conditions: at 10 µM.
In a further data set the test system is MeWo. In words: Cytotoxicity against human MeWo cells after 72 hrs by crystal violet staining method. In kind it is ADME, cell-based.
Data set [10] can be described thus: Inhibition of Staphylococcus aureus MurA2 expressed in Escherichia coli BL21(lambdaDE3) using UNAG and PEP as substrate incubated for 10 mins prior to PEP addition measured after 60 mins by spectrophotometric analysis.
A short description of data set [11]: Cytotoxicity against human SW707 cells after 72 hrs by crystal violet staining method. In kind it is ADME, cell-based. Conditions: SW707, 72 h.
Data set [12] deals with UDP-N-acetylglucosamine 1-carboxyvinyltransferase (Escherichia coli K-12, UniProt P0A749). As to the kind of experiment: Inhibition of Escherichia coli MurA expressed in Escherichia coli BL21(lambdaDE3) using UNAG and PEP as substrate incubated for 10 mins prior to PEP addition measured after 60 mins by spectrophotometric analysis.
A further data set has as its system Ca-Ski. As to the kind of experiment: Cytotoxicity against human CaSki cells after 72 hrs by crystal violet staining method. It counts as ADME, cell-based.
The target of data set [13] is Methionine aminopeptidase 1 (Homo sapiens) (UniProt P53582). Conditions: at 10 µM.
The next data set has as its system A-431. In words: Cytotoxicity against human A431 cells after 72 hrs by crystal violet staining method. Conditions: A-431, 72 h. In kind it is ADME, cell-based.
Data set [14] is described as follows: Cytotoxicity against human Flow 2002 cells after 72 hrs by crystal violet staining method. In kind it is ADME, cell-based. As to conditions: Flow 2002, 72 h.
Data set [15] addresses Prothrombin (Homo sapiens) (UniProt P00734). Conditions: at 25 µM.
Data set [16] relates to Staphylococcus aureus. In words: microbe, parasite or virus in culture. In kind it is functional. Conditions: ATCC 25923.
Data set [17] can be described thus: Induction of GSH-adduct formation in citrate buffer at100 uM by RP-LC/MS analysis. Conditions: 100 µM.
A short description of data set [18]: Induction of GSSG formation in citrate buffer at 100 uM by RP-LC/MS analysis.
Data set [19] is described as follows: Half life of the compound in citrate buffer at pH 6.
The nature of data set [20]: Half life of the compound in tris buffer at pH 7.8.
Data set [21] in a line: Cytotoxicity against human lymphoblastoid cells assessed as cell vaibility at 46 uM. As to conditions: read-out: Activity. In kind it is cell-based.

Chain of UDP-N-acetylglucosamine 1-carboxyvinyltransferase (Escherichia coli K-12, UniProt P0A749, C115D) (P0A749 whole entry C115D): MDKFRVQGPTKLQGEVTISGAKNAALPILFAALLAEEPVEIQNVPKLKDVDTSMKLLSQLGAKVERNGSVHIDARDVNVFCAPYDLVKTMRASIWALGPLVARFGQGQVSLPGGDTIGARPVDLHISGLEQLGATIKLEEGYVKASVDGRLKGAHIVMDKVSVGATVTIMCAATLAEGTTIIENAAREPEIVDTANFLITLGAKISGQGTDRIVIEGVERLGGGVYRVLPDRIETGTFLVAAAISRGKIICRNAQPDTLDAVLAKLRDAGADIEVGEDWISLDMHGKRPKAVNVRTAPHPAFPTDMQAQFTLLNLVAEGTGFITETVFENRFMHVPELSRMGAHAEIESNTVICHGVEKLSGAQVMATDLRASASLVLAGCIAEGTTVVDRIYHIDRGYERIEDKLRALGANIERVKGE
Chain of UDP-N-acetylglucosamine 1-carboxyvinyltransferase (Escherichia coli K-12, UniProt P0A749) (P0A749 whole entry): as the sequence (P0A749 whole entry C115D) above, with D115C counted along it
Chain of Methionine aminopeptidase 2 (Homo sapiens) (P50579 2-478 limits assumed): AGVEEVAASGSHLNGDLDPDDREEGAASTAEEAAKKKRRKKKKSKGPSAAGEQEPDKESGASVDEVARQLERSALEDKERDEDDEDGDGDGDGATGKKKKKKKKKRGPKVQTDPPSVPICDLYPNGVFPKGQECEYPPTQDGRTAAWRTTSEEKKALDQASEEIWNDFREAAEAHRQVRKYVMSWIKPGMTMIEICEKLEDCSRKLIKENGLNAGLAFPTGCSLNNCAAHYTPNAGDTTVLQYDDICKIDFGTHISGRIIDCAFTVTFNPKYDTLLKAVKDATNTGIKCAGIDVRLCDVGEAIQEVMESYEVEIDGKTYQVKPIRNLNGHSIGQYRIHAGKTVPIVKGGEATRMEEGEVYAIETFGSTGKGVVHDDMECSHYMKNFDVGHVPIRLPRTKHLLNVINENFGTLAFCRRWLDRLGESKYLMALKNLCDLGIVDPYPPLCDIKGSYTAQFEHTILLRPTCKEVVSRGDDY
Chain of UDP-N-acetylglucosamine 1-carboxyvinyltransferase (Escherichia coli K-12) (P0A749 whole entry): as the sequence (P0A749 whole entry C115D) above, with D115C counted along it
Chain of UDP-N-acetylglucosamine 1-carboxyvinyltransferase (Escherichia coli K-12), P0A749 [C115D] (P0A749 whole entry C115D): as the sequence (P0A749 whole entry C115D) above

One may read the inhibition as how much of the control response was suppressed. Usually IC50 stands for the concentration that gives 50% inhibition. For `C[C@@H]1O[C@@H]1P(=O)(O)O` [FOSFOMYCIN], the MIC in the data set on Escherichia coli [1] was 2 µg/mL (≈ 14.5 µM); in the data set with Staphylococcus aureus [2], 4 µg/mL (≈ 29 µM); with Pseudomonas aeruginosa it was 1 µg/mL (≈ 7.24 µM); in the data set on Staphylococcus aureus [16] it was 4 µg/mL (≈ 29 µM). The inhibition entry (in the data set on Dengue virus; in the data set with Escherichia coli [3]; in data set [4]; in data set [8]; in [9]; in data set [13]) was “inactive” each time. In addition, the inhibition result in [15] was “inactive”. For the same compound, the IC50 in data set [5] (read-out: IC50) was 10.5 µM; in data set [7], “Not Active”; in the data set with HaCaT, no less than 100 µM; with Calu-6, no less than 100 µM; in the data set on CAPAN-1 it was no less than 100 µM; in the data set with MeWo it was no less than 100 µM. Also, the IC50 in data set [10] (read-out: IC50) was 1.1 µM; in data set [11] it was no less than 100 µM; in [12] (read-out: IC50) it was 0.1 µM; in the data set with Ca-Ski, no less than 100 µM; in the data set with A-431 it was no less than 100 µM; in [14], no less than 100 µM. The inhibition entry in [6] was “tde”.

With `C[N+](=O)[O-]` [NITROMETHANE], the MIC was 32 µg/mL (≈ 524 µM) against Escherichia coli [1], greater than 32 µg/mL against Staphylococcus aureus [2], 8 µg/mL (≈ 131 µM) in the data set with Pseudomonas aeruginosa and 8 µg/mL (≈ 131 µM) against Staphylococcus aureus [16]. Further, the inhibition result (in the data set on Dengue virus; in the data set with Escherichia coli [3]; in data set [9]; in [13]; in data set [15]) was “inactive” in each case. Moreover, the half-maximal inhibitory concentration (IC50) entry in data set [5] is “Not Active”; in data set [7] it was “Not Active”; in the data set on HaCaT, no less than 100 µM; with Calu-6 it was no less than 100 µM; with CAPAN-1 it was no less than 100 µM; with MeWo it was no less than 100 µM. The half-maximal inhibitory concentration (IC50) result is “Not Active” in data set [10]; no less than 100 µM in data set [11]; “Not Active” in [12]; no less than 100 µM in the data set on Ca-Ski; no less than 100 µM with A-431; no less than 100 µM in data set [14].

In the case of `O=Cc1ccc(Br)o1`, the MIC against Escherichia coli [1], with Staphylococcus aureus [2], against Pseudomonas aeruginosa and against Staphylococcus aureus [16] was greater than 32 µg/mL in each case. The inhibition entry (in the data set with Dengue virus; in the data set with Escherichia coli [3]; in data set [9]; in [13]; in data set [15]) was “inactive” each time. Further, the result in [17] and in [18] was Active. The half-inhibitory concentration (IC50) entry in data set [5] is “Not Active”; in data set [7], “Not Active”; in the data set with HaCaT, no less than 100 µM; with Calu-6 it was no less than 100 µM; in the data set on CAPAN-1 it was no less than 100 µM; in the data set on MeWo, no less than 100 µM. In addition, the concentration for half-maximal inhibition (IC50) entry in data set [10] was “Not Active”; in data set [11], no less than 100 µM; in data set [12], “Not Active”; in the data set on Ca-Ski, no less than 100 µM; in the data set with A-431 it was no less than 100 µM; in data set [14], no less than 100 µM.

Usually half-life stands for how long it takes for the measured level to halve. A low value points to fast loss. With `O=[N+]([O-])/C=C/c1ccc(Br)o1`, the MIC against Escherichia coli [1] amounted to 2 µg/mL (≈ 9.17 µM); against Staphylococcus aureus [2] it was 2 µg/mL (≈ 9.17 µM); in the data set with Pseudomonas aeruginosa it was 4 µg/mL (≈ 18.3 µM); in the data set with Staphylococcus aureus [16], 2 µg/mL (≈ 9.17 µM). Besides, the inhibition amounted to 26% in the data set on Dengue virus, 30% with Escherichia coli [3], 7% in data set [9] and 19% in data set [15]. Also, the Activity result was “Not Active” in data set [17] and “Active” in data set [18]. The IC50 in data set [5] (read-out: IC50) is 20.3 µM; in data set [7] (read-out: IC50) it was 23.8 µM; with HaCaT, 15 µM; in the data set with Calu-6, 5 µM; in the data set on CAPAN-1, 19 µM; in the data set with MeWo it was 21 µM. The half-maximal inhibitory concentration (IC50) was 20.7 µM in data set [10] (read-out: IC50); 22 µM in data set [11]; 27.3 µM in data set [12] (read-out: IC50); 18 µM in the data set with Ca-Ski; 12 µM in the data set with A-431; 6 µM in [14]. The half-life in [19] was 116 h; in data set [20], 58 h. In addition, the viability at 46 µM in [21] was greater than 70%. Further, in data set [13], the inhibition result is “inactive”.

Turning to `O=[N+]([O-])CBr` [BROMO(NITRO)METHANE], the MIC in the data set with Escherichia coli [1] is 1 µg/mL (≈ 7.15 µM); against Staphylococcus aureus [2], 2 µg/mL (≈ 14.3 µM); in the data set on Pseudomonas aeruginosa, 0.5 µg/mL (≈ 3.57 µM); against Staphylococcus aureus [16], 2 µg/mL (≈ 14.3 µM). In addition, the inhibition entry (in the data set with Dengue virus; in [13]; in data set [15]) was “inactive” in each case. The Activity entry in [17] is reported as “Active”; in data set [18] it was “Not Active”. In addition, the figures for the inhibition (with Escherichia coli [3]; in [9]) were 85% and 22%, respectively. The IC50 in data set [5] (read-out: IC50) was 4 µM; in data set [7] (read-out: IC50), 7.8 µM; in the data set on HaCaT it was 25 µM; in the data set with Calu-6 it was 23 µM; in the data set on CAPAN-1, 69 µM; in the data set on MeWo, 40 µM. The IC50 stood at 6.2 µM in [10] (read-out: IC50); 73 µM in [11]; 4.6 µM in data set [12] (read-out: IC50); 99 µM with Ca-Ski; 38 µM in the data set on A-431; 14 µM in data set [14].

Take `C=C1C(=O)O[C@@H]2/C=C(\CO)CC/C=C(\C)C[C@H](OC(=O)C(=C)[C@H](O)CO)[C@@H]12` [CNICIN]: the MIC against Escherichia coli [1], against Staphylococcus aureus [2], in the data set with Pseudomonas aeruginosa and against Staphylococcus aureus [16] was greater than 32 µg/mL in each case. The inhibition entry (in the data set on Dengue virus; in the data set with Escherichia coli [3]; in data set [13]; in data set [15]) was “inactive” in each case. Further, the IC50 in [5] (read-out: IC50) was 10.3 µM; in [7] it was “Not Active”; in the data set on HaCaT, 80 µM; in the data set with Calu-6, 44 µM; with CAPAN-1, 93 µM; with MeWo it was no less than 100 µM. Further, the half-inhibitory concentration (IC50) in [10] (read-out: IC50) was 20.4 µM; in data set [11] it was no less than 100 µM; with Ca-Ski, no less than 100 µM; in the data set on A-431 it was 27 µM; in [14], 82 µM. In data set [9], this compound gave an inhibition of 9%.
